Activity calls are given as the source filed them. The calls are words filed in the database; no cut-off is given here.
Assays:
Integrin alpha-V/beta-3 [1] = target: T1, Integrin alpha-V/beta-3 (Homo sapiens, UniProt P05106+P06756); test: Binding affinity to integrin alphavbeta3 in human A549 cells assessed as cellular uptake after 1 hr by NIR Fluorescence microscopy analysis; assay type: cell-based
Method in brief: (§1)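 Integrin αvβ3-positive A549 cells were incubated with the NIR fluorescent probes. Cellular binding and uptake were then imaged by NIR fluorescence microscopy at separate incubation time points.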

Integrin alpha-V/beta-3 [2] = target: T1, Integrin alpha-V/beta-3; test: Binding affinity to integrin alphavbeta3 in human A549 cells assessed as cellular uptake after 6 hrs by NIR Fluorescence microscopy analysis; assay type: cell-based; method in brief: as §1
Integrin alpha-V/beta-3 [3] = target: T1, Integrin alpha-V/beta-3; test: Displacement of [125I]-c(RGDyK) from human integrin alphavbeta3 after 16 hrs by scintillation counting; assay type: protein-complex assay
Integrin alpha-V/beta-3 [4] = target: T1, Integrin alpha-V/beta-3; test: Binding affinity to integrin alphavbeta3 in human A549 cells assessed as cellular uptake in nucleus measured by co-localization with DRAQ5 after 16 hrs by two-dimensional confocal image analysis; assay type: cell-based
Method in brief: (§2)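 A549 cells incubated with probe for 16 h. Confocal imaging with excitation at 488, 633 and 755 nm, scanning a field at 2 µs per pixel. Images overlay a nuclear stain, a mitochondrial stain and cypate fluorescence, and subcellular localization is judged from this co-localization.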

Liver [5] = test: Biodistribution in liver of nude mouse xenografted with human A549 cells expressing integrin alphavbeta3 at 60 uM, iv after 4 hrs by NIR Fluorescence image analysis; assay type: ADME, organism-based; details: in vivo
Method in brief: (§3)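 Nude mice bearing A549 xenografts (5–7 mm diameter) received 100 µL of 60 µM probe by tail-vein injection. Noninvasive whole-body NIR fluorescence imaging (excitation 780 nm, emission 830 nm) was done at 1, 4 and 24 h post-injection, and tissue fluorescence intensity was measured from the images.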

Kidney [6] = test: Biodistribution in kidney of nude mouse xenografted with human A549 cells expressing integrin alphavbeta3 at 60 uM, iv after 4 hrs by NIR Fluorescence image analysis; assay type: ADME, organism-based; details: in vivo; method in brief: as §3
Integrin alpha-V/beta-3 [7] = target: T1, Integrin alpha-V/beta-3; test: Binding affinity to integrin alphavbeta3 in human A549 cells assessed as cellular uptake in mitochondria measured by co-localization with mitotracker orange CM-TMRos after 16 hrs by two-dimensional confocal image analysis; assay type: cell-based; method in brief: as §2
Blood = test: Biodistribution in blood of nude mouse xenografted with human A549 cells expressing integrin alphavbeta3 at 60 uM, iv after 24 hrs by NIR Fluorescence image analysis; assay type: ADME, organism-based; details: in vivo
Method in brief: (§4)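 Nude mice bearing A549 xenografts (5–7 mm diameter) received 100 µL of 60 µM probe by tail-vein injection. Animals were euthanized at 24 h post-injection. Excised organs were imaged ex vivo for NIR fluorescence (excitation 780 nm, emission 830 nm), and organ fluorescence intensity was measured.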

Mus musculus [8] = test: Biodistribution in adrenal of nude mouse xenografted with human A549 cells expressing integrin alphavbeta3 at 60 uM, iv after 24 hrs by NIR Fluorescence image analysis; assay type: ADME, organism-based, Adrenal tissue; details: in vivo; method in brief: as §4
Zone of skin = test: Biodistribution in skin of nude mouse xenografted with human A549 cells expressing integrin alphavbeta3 at 60 uM, iv after 24 hrs by NIR Fluorescence image analysis; assay type: ADME, organism-based; details: in vivo; method in brief: as §4
Brain = test: Biodistribution in brain of nude mouse xenografted with human A549 cells expressing integrin alphavbeta3 at 60 uM, iv after 24 hrs by NIR Fluorescence image analysis; assay type: ADME, organism-based; details: in vivo; method in brief: as §4
Muscle tissue = test: Biodistribution in muscle of nude mouse xenografted with human A549 cells expressing integrin alphavbeta3 at 60 uM, iv after 24 hrs by NIR Fluorescence image analysis; assay type: ADME, organism-based; details: in vivo; method in brief: as §4
Spleen = test: Biodistribution in spleen of nude mouse xenografted with human A549 cells expressing integrin alphavbeta3 at 60 uM, iv after 24 hrs by NIR Fluorescence image analysis; assay type: ADME, organism-based; details: in vivo; method in brief: as §4
Kidney [9] = test: Biodistribution in kidney of nude mouse xenografted with human A549 cells expressing integrin alphavbeta3 at 60 uM, iv after 24 hrs by NIR Fluorescence image analysis; assay type: ADME, organism-based; details: in vivo; method in brief: as §4
Liver [10] = test: Biodistribution in liver of nude mouse xenografted with human A549 cells expressing integrin alphavbeta3 at 60 uM, iv after 24 hrs by NIR Fluorescence image analysis; assay type: ADME, organism-based; details: in vivo; method in brief: as §4
Mus musculus [11] = test: Biodistribution in tumor of nude mouse xenografted with human A549 cells expressing integrin alphavbeta3 at 60 uM, iv after 24 hrs by NIR Fluorescence image analysis; assay type: ADME, organism-based, Neoplasm; details: in vivo; method in brief: as §4
Heart = test: Biodistribution in heart of nude mouse xenografted with human A549 cells expressing integrin alphavbeta3 at 60 uM, iv after 24 hrs by NIR Fluorescence image analysis; assay type: ADME, organism-based; details: in vivo; method in brief: as §4
Mus musculus [12] = test: Biodistribution in tumor of nude mouse xenografted with human A549 cells expressing integrin alphavbeta3 at 60 uM, iv after 4 hrs by NIR Fluorescence image analysis; assay type: ADME, organism-based, Neoplasm; details: in vivo; method in brief: as §3
Pancreas = test: Biodistribution in pancreas of nude mouse xenografted with human A549 cells expressing integrin alphavbeta3 at 60 uM, iv after 24 hrs by NIR Fluorescence image analysis; assay type: ADME, organism-based; details: in vivo; method in brief: as §4

Structure (SMILES)	Activity (Integrin alpha-V/beta-3 [1])	Activity (Integrin alpha-V/beta-3 [2])	IC50 (Integrin alpha-V/beta-3 [3]) [nM]	Ki (Integrin alpha-V/beta-3 [3]) [nM]	Activity (Integrin alpha-V/beta-3 [4])	Drug uptake (Liver [5])	Drug uptake (Kidney [6])	Activity (Integrin alpha-V/beta-3 [7])	Drug uptake (Blood)	Drug uptake (Mus musculus [8])	Drug uptake (Zone of skin)	Drug uptake (Brain)	Drug uptake (Muscle tissue)	Drug uptake (Spleen)	Drug uptake (Kidney [9])	Drug uptake (Liver [10])	Drug uptake (Mus musculus [11])	Drug uptake (Heart)	Drug uptake (Mus musculus [12])	Drug uptake (Pancreas)
CC1(C)C(/C=C/C=C/C=C/C=C2/N(CCC(=O)NCCCC[C@@H]3NC(=O)[C@@H](Cc4ccccc4)NC(=O)[C@H](CC(=O)O)NC(=O)CNC(=O)[C@H](CCCNC(=N)N)NC3=O)c3ccc4ccccc4c3C2(C)C)=[N+](CCC(=O)O)c2ccc3ccccc3c21.[Br-]	Active	Active	[…]	[…]	Active	Active	Active	Active												
CC1(C)C(/C=C/C=C/C=C/C=C2/N(CCC(=O)NCCCC[C@@H]3NC(=O)[C@@H](Cc4ccccc4)NC(=O)[C@H](CC(=O)O)NC(=O)CNC(=O)[C@H](CCCNC(=N)N)NC3=O)c3ccc4ccccc4c3C2(C)C)=[N+](CCC(=O)NCCCC[C@@H]2NC(=O)[C@@H](Cc3ccccc3)NC(=O)[C@H](CC(=O)O)NC(=O)CNC(=O)[C@H](CCCNC(=N)N)NC2=O)c2ccc3ccccc3c21.[Br-]	Active	Active	0.281	0.043	Active	Active	Active	Active	Active	Active	Active	Active	Active	Active	Active	Active	Active	Active	Active	Active
CC1(C)C(/C=C/C=C/C=C/C=C2/N(CCC(=O)O)c3ccc4ccccc4c3C2(C)C)=[N+](CCC(=O)O)c2ccc3ccccc3c21	Active	Active																		

Source: ChEMBL document CHEMBL2069223, “Near-infrared fluorescent divalent RGD ligand for integrin αvβ₃-targeted optical imaging” (Bioorg Med Chem Lett, 2012)
